# Bioassay records: PubChem BioAssay, several laboratories
# Hits are enriched below; roughly 4.5% of the tested compounds scored in any of these assays.
# MrgX1 allo act: positive allosteric modulators of MrgX1, primary screen, HEK293 cells, Fluo-4 calcium flux; B-score at 10 µM; FDSS; active compounds read high; 310,000 tested, 0.63% active; Mas-related G-protein coupled receptor member X1 (Homo sapiens), Q96LB2;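 active means plate-corrected calcium response at least 3 library SD above typical, normal starting fluorescence, not activating the receptor alone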;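 further: compound read alongside a low EC10 to EC30 dose of BAM8-22 agonist; peak minus trough fluorescence over baseline measured at the second addition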
# RGS4 act: RGS4 potentiators or activators, primary screen, cell-based, HEK293 M3R inducible RGS4, calcium flux | 310,000 tested, 0.92% active | B-score at 10 µM | carbachol calcium flux Fluo4; active compounds read low | AID 463111, 2010;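 active means B-score of the integrated calcium signal more than 4 SD below the library mean, with starting fluorescence not abnormally high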;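 further: negative B-score means reduced calcium response which marks RGS4 activation or potentiation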
#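 System – HEK293 FlpIn-TREx cells, stable M3R, doxycycline-inducible RGS4 · Reagent – ECmax carbachol challenge · Times – compound preincubation 20 min at room temperature before agonist · Technique – Fluo4 fluorescence kinetic imaging of calcium · Measure – B score of integrated Fluo4 ratio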
# MrgX1 ag: agonists of human MrgX1 receptor, primary screen, HEK293 cells, Fluo-4 calcium flux; Mas-related G-protein coupled receptor member X1 (Homo sapiens), Q96LB2; Fluo-4 calcium fluorescence, agonist mode; active compounds read high; B-score at 10 µM; 310,000 tested, 0.44% active; AID 588627, 2011;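 active means calcium response B-score plate-corrected fluorescence ratio at least 3 library SD, with starting fluorescence B-score inside 5 SD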
#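 System – MrgX1-expressing HEK293 cells · Incubation – cells plated overnight, dye loaded 0.5 h 37 °C, 0.5 h room temperature · Technique – kinetic Fluo-4 NW fluorescence of intracellular calcium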
# RGS4 block: RGS4 inhibitors, primary screen, cell-based, HEK293 M3R inducible RGS4, calcium flux. Fluo-4 calcium flux; active compounds read high; triggered by carbachol at its EC20. 310,000 tested, 0.45% active. Regulator of G-protein signaling 4 (Homo sapiens), P49798. B-score at 10 µM. AID 463165, 2010;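 active means B-score, a plate-corrected calcium signal, over three deviations above library mean, with baseline fluorescence within five deviations of library mean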;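 further: RGS4 expression induced by doxycycline in cells with stable M3 receptor; B-score is computed from the integrated fluorescence ratio over baseline after carbachol; higher B-score means a larger calcium signal and so more RGS4 inhibition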
# Target sequence (P49798 whole entry, looked up): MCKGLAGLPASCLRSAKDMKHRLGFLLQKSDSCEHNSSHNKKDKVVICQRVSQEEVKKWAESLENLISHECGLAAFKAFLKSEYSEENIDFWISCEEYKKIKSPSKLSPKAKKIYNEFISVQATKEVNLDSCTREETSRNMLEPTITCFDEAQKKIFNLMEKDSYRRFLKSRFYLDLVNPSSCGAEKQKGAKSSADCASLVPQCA
# MrgX1 antag: antagonists of human MrgX1 receptor, primary screen, HEK293 cells, Fluo-4 calcium flux. 310,000 tested, 1.3% active. BAM8-22 antagonism; active compounds read low. Mas-related G-protein coupled receptor member X1 (Homo sapiens), Q96LB2. B-score at 10 µM;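 active means calcium-response B-score plate-corrected more than 3 library SD below zero, starting fluorescence within 5 deviations, no agonist response on first addition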;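 further: peak minus trough fluorescence over baseline after final BAM8-22 challenge near maximal dose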
# PHOSPHO1 block: PubChem AID 1565 | 290,000 tested, 1.1% active | inhibition, % at 13.3 µM | recombinant PHOSPHO1, absorbance phosphatase assay; in the data active means inhibition above about 60%
# Target sequence (Q8TCT1 whole entry, looked up): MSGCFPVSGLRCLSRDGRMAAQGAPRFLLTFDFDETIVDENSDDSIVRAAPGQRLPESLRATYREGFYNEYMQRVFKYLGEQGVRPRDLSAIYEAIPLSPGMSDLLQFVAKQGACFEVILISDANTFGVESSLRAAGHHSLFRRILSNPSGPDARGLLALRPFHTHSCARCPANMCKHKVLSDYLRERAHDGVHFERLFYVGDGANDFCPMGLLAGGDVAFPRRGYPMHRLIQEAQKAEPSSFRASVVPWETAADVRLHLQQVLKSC
# RGS4 block valid: enhanced carbachol calcium response, M3R/RGS4 cells, RGS4 inhibitor project, cell-based, validation screen, HEK293 M3R/RGS4, calcium flux. shares compounds with RGS4 block. carbachol calcium Fluo-4 fluorescence; carbachol added at its EC20; 0 = buffer wells, 100 = carbachol control. calcium response, % at 10 µM. 1,700 tested, 65% active;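 active means duplicate-averaged calcium response above the buffer-only control mean plus 5 SD of those controls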;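 further: integrated fluorescence ratio F max minus min over baseline F0; higher response in RGS4-induced cells means RGS4 inhibition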
# M3R Ca ctr: carbachol calcium response in non-induced M3R cells, confirmation, counter-screen for RGS4 inhibitor project, cell-based, HEK293 M3R. shares compounds with RGS4 block. carbachol calcium Fluo-4; submaximal (EC20) carbachol stimulus; buffer wells 0%, carbachol control wells 100%. activity (percent), % at 10 µM. 1,900 tested, 20% active. AID 493000, 2010; call rule not given here;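 further: RGS4 induction absent so cells express M3R without RGS4; higher means more calcium signal and flags a non-specific hit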
# M3R basal Ca ctr: signal in non-induced cells without carbachol, RGS4 inhibitor counter-screen; HEK293 M3R/RGS4 non-induced, Fluo-4 calcium, no carbachol; normalised: buffer wells 0%, carbachol wells 100%; shares compounds with RGS4 block; 1,900 tested, 22% active; calcium response (agonist-mode artifact), % at 10 µM;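 active means duplicate-averaged calcium rise in uninduced cells above buffer wells' mean plus 5 SD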
# A number is an active result; 0 = inactive; - = no result given.
SMILES,MrgX1 allo act,RGS4 act,MrgX1 ag,RGS4 block,MrgX1 antag,PHOSPHO1 block,RGS4 block valid,M3R Ca ctr,M3R basal Ca ctr
CCN(CC(=O)NC(C)(C)C)C(=O)CCl,0,0,0,0,0,0,-,-,-
Cn1c2ccccc2c2cc(/C=N/NC(=O)c3cc(O)cc(O)c3)ccc21,0,-7.2,0,0,0,0,0,0,0
N#CC1=C(N)OC2=C(C(=O)CCC2)C12CCC1(CC2)OCCO1,0,0,0,0,0,0,-,-,-
CC(C)c1nnc(NC(=O)c2sc3ccccc3c2Cl)s1,0,0,0,4.78,0,0,0,0,0
CCC1S/C(=N/N=C/c2ccco2)N(Cc2ccc(F)cc2)C1=O (stereo not drawn),0,0,0,0,0,0,-,-,-
COCCCN1C(=O)c2ccc(C(=O)NCCc3ccccc3)cc2C1=O,0,0,0,0,0,0,-,-,-
Cc1ccc(C(=O)/C=C/C(=O)c2ccc(C)cc2)cc1,0,0,0,0,0,0,-,0,0
CCOC(=O)C1CCN(CC(=O)c2c(C)n(C)c3ccc(OC)cc23)CC1,0,0,0,4.9,0,0,13%,0,0
CC(Oc1cc2oc(=O)c3c(c2cc1Cl)CCC3)C(=O)NCCCn1ccnc1 (stereo not drawn),0,0,0,0,0,0,-,-,-
COc1ccc(C(=O)/C=C/Sc2nc3ccccc3o2)cc1,0,0,0,24.4,0,0,9.5%,0,0
CCOc1cccc(-c2c(C(=O)N/N=C/c3ccc(C)o3)nnn2-c2nonc2N)c1,0,0,0,0,0,0,0,0,0
O=C(C1=C(O)/C(=C/c2ccc(O)cc2)CCC1)C(F)(F)F,0,0,0,5.2,0,0,0,0,0
CCOC(=O)N1CCC(N2CCN(Cc3ccccc3)C(CCO)C2)CC1 (stereo not drawn),0,0,0,0,0,0,-,-,-
O=C(NCCCN1CCN(CCCNC(=O)c2cccc(Cl)c2)CC1)c1cccc(Cl)c1,0,0,0,0,0,0,-,-,-
O=C(O)c1ccccc1C(=O)Nc1ccc(S(=O)(=O)NC2CCCCC2)cc1,0,0,0,0,0,0,-,-,-
CC(=O)Nc1cc2c(cc1Br)OCCO2,0,0,0,0,0,0,-,-,-
CC1CCN(CCCCOc2ccc(Cl)cc2)CC1,0,0,0,0,0,0,-,-,-
Cc1ccc(/C=C/C(=O)NCc2ccc3c(c2)OCO3)o1,0,0,0,5.6,0,0,10%,0,0
Oc1c(Br)cc(Br)cc1C=Nc1ccc2c(c1)OCCO2,0,0,0,5.83,0,0,0,0,74.5%
COc1cccc(C(=O)COC(=O)c2n[nH]c(=O)c3ccccc23)c1,0,0,0,0,0,0,-,-,-
COc1ccc(N2C(=O)C(CC(N)=O)N(NC(=O)CCc3ccccc3)C2=O)cc1 (stereo not drawn),0,0,0,0,0,0,-,-,-
CCC(C(=O)NCCc1ccc(C)cc1)n1nc(C)c2c(C)n(-c3ccccc3)nc2c1=O (stereo not drawn),0,0,0,0,0,0,-,-,-
Cn1c(CCNC(=O)c2ccco2)nc2cc(NC(=O)c3ccccc3)ccc21,0,0,0,0,0,0,0,0,0
Cn1c(SCC(=O)N2CCOCC2)nc2c(c1=O)SCC2,0,0,0,0,0,0,-,-,-
NC(=O)CC(NC(=O)Cc1ccc(Cl)cc1)c1ccc(NC2CCN(Cc3ccccc3)CC2)c([N+](=O)[O-])c1 (stereo not drawn),0,0,0,0,0,0,0,0,0
SMILES,MrgX1 allo act,RGS4 act,MrgX1 ag,RGS4 block,MrgX1 antag,PHOSPHO1 block,RGS4 block valid,M3R Ca ctr,M3R basal Ca ctr
CCCC1S/C(=N/N=C/c2cccs2)NC1=O (stereo not drawn),0,0,0,0,0,0,-,0,0
Cc1cc(C)n(CCC(=O)Nc2ccc3c(c2)OCCO3)n1,0,0,0,0,0,0,-,-,-
Cc1nc2c(=O)n(C)c(=O)n(C)c2nc1Cl,0,0,0,12,0,0,36%,0,0
COc1ccc(Br)cc1CN1CCN(S(=O)(=O)Cc2ccccc2)CC1,0,0,0,27.6,0,0,0,0,0
CCOC(=O)c1cc2c(ccn2C)n1CC(=O)N1CCN(c2ccccc2)CC1,0,0,0,0,0,0,-,-,-
Cc1ccnc(NS(=O)(=O)c2ccc(NC(=O)CC(C)c3ccccc3)cc2)n1 (stereo not drawn),0,0,0,6.2,0,0,5.0%,0,0
O=C(CN(C(=O)CNS(=O)(=O)c1ccc(F)cc1)c1ccccc1)NCc1ccco1,0,0,0,0,0,0,0,0,0
COC(=O)C1=C(CS(=O)(=O)c2ccc(Cl)cc2)NC(=O)NC1c1ccc(O)c(OC)c1 (stereo not drawn),0,0,0,0,0,0,0,0,0
CCOC(=O)C1CCN(C(=O)C2CCN(c3nnc(-n4cccc4)s3)CC2)CC1,0,0,0,0,0,0,-,-,-
COc1cc(C2(c3ccc(O)c(OC)c3)C(=O)N(C)c3ccc(C)cc32)ccc1O,0,0,0,0,0,-,-,0,0
CCC(C(=O)N1CCCC1)n1nc(C)c2c(C)n(-c3ccccc3)nc2c1=O (stereo not drawn),0,0,0,0,0,0,0,0,0
O=C(CN1C(=O)CCC1=O)Nc1nc(-c2ccc3ccccc3c2)cs1,0,0,0,7.99,0,0,5.0%,0,0
CCC(C)Oc1ccc(/C=C/c2[nH]c(=O)[nH]c(=O)c2[N+](=O)[O-])cc1OC (stereo not drawn),0,0,0,5.56,0,0,10.0%,0,76.5%
CCCCC(NC(=O)COc1cc2c(c3oc(=O)cc(C)c13)CCC(C)(C)O2)C(=O)O (stereo not drawn),0,0,0,5.66,0,0,0,0,0
